According to ChEMBL document CHEMBL4706509, “Oligosaccharide-camptothecin conjugates as potential antineoplastic drugs: Design, synthesis and biological evaluation” (Eur J Med Chem, 2020):
≈ marks a conversion by molar mass, not a printed value. Calls of active or inactive are those of the source. The calls are words filed in the database; no cut-off is given here.

Key:
[1] = tested on: HepG2; assay: Antitumor activity against human HepG2 cells assessed as inhibition of cell growth measured after 48 hrs by MTT assay; assay type: functional, cell-based; details: HepG2, 48 h
Procedure, shortened: (§1)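 MTT assay; cells seeded in 96-well plates, exposed 48 h to freshly prepared compound at five concentrations, four replicate wells each; MTT (5 mg/mL) added for 4 h, formazan dissolved in DMSO, absorbance at 490 nm. IC50 by nonlinear regression; mean of three independent experiments.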

[2] = tested on: HCT-116; assay: Antitumor activity against human HCT-116 cells assessed as inhibition of cell growth measured after 48 hrs by MTT assay; assay type: functional, cell-based; details: HCT-116, 48 h; procedure, shortened: as §1
[3] = tested on: SW1990; assay: Antitumor activity against human SW1990 cells assessed as inhibition of cell growth measured after 48 hrs by MTT assay; assay type: functional, cell-based; details: SW1990, 48 h; procedure, shortened: as §1
[4] = tested on: HEK293; assay: Cytotoxicity against human HEK293 cells assessed as reduction in cell viability measured after 48 hrs by MTT assay; assay type: cell-based; details: HEK293, 48 h; procedure, shortened: as §1
[5] = biological target: T1, DNA topoisomerase 1 (Homo sapiens) (UniProt P11387); assay: Inhibition of human recombinant Topoisomerase 1 using supercoiled pBR322 DNA as substrate at 50 uM incubated for 30 mins by ethidium bromide staining based agarose gel electrophoresis
T1 sequence (whole entry): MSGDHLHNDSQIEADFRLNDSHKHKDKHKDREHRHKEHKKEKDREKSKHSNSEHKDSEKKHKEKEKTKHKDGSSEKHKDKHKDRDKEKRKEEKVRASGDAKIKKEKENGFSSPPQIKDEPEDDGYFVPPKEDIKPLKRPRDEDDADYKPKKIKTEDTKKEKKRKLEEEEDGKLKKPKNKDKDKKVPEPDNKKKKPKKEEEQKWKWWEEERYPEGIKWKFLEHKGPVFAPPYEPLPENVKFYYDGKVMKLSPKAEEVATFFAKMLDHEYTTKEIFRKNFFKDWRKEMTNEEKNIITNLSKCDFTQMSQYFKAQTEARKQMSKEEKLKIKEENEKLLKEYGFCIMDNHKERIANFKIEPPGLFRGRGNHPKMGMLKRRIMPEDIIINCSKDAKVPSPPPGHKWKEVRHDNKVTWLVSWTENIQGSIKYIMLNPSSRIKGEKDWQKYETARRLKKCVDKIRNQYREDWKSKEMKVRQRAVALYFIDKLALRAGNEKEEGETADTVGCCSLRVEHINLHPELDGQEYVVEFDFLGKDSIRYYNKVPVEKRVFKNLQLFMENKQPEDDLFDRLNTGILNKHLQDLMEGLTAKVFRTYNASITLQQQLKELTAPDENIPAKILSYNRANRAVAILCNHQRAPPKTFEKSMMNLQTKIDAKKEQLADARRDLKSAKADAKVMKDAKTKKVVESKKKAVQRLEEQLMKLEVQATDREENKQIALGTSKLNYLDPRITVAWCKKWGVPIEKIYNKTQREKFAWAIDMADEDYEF
Procedure, shortened: (§2)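 Cell-free relaxation assay: 1 U recombinant human Topo I with 0.5 µg supercoiled pBR322 in Topo I buffer (Tris-HCl pH 8.0, KCl, MgCl2, DTT, 0.1% BSA), 37 °C for 30 min. 10-HCPT and irinotecan as positive controls. Supercoiled, relaxed and nicked forms resolved on 0.8% agarose in TAE, 90 V for 2 h, ethidium bromide stained.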

[6] = biological target: T1, DNA topoisomerase 1 (Homo sapiens); assay: Inhibition of human recombinant Topoisomerase 1 using supercoiled pBR322 DNA as substrate at 100 uM incubated for 30 mins by ethidium bromide staining based agarose gel electrophoresis; procedure, shortened: as §2
[7] = Aqueous solubility of the compound in 0.1 M Na2HPO4 solution at pH 7.4 incubated for 24 hrs by HPLC analysis; assay type: physicochemical; details: 0.1 M Na2HPO4 solution, pH 7.4
Procedure, shortened: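 Excess solid shaken in 0.2 mL 0.1 M phosphate buffer, pH 7.4, at 25 °C for 24 h, then filtered. Filtrate (100 µL) diluted to 1.5 mL and analysed by isocratic HPLC (CH3CN:H2O 40/60, 1.0 mL/min, 35 °C column, 254 nm). Concentration read from a calibration curve built from DMSO standards. Values are the mean of triplicate determinations, in mg/mL.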

[8] = Ratio of test compound solubility to camptothecin solubility in 0.1 M Na2HPO4 solution at pH 7.4 incubated for 24 hrs by HPLC analysis; assay type: physicochemical; details: buffer, pH 7.4, 24 h
[9] = Stability of compound in 10% phosphate buffer assessed as proportion of lactone form level at pH 7.4 measured after 48 hrs by HPLC analysis; assay type: physicochemical; details: read-out: Drug metabolism
Procedure, shortened: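 1.0 mg dissolved in 50 mL 0.1 M phosphate buffer, pH 7.4, and shaken at 37 °C. […] Lactone versus carboxylate (ring-opened) form quantified by HPLC area normalisation. Mean of triplicate determinations.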

[10] = Toxicity in iv dosed ICR mouse measured for 14 days; assay type: organism-based; details: in vivo, time 14 day

Row | SMILES | IC50 [1] | IC50 [2] | IC50 [3] | IC50 [4] | inhibition [5] | inhibition [6] | solubility at 24 h [7] | Ratio [8] | remaining at 48 h [9] | LD50 at 336 h [10]
1 | CC[C@@]1(OC(=O)NCCOCCO[C@@H]2O[C@H](CO)[C@@H](O)[C@H](OC(N)=O)[C@@H]2O)C(=O)OCc2c1cc1n(c2=O)Cc2cc3ccccc3nc2-1 | 0.9 µM | 1.2 µM | 5.2 µM | 52.1 µM | Active | Active | 16300 µg/mL (≈ 23.8 mM) | 2717 | 92% | –
2 | CCc1c2c(nc3ccc(OC(=O)N4CCC(N5CCCCC5)CC4)cc13)-c1cc3c(c(=O)n1C2)COC(=O)[C@]3(O)CC [IRINOTECAN] | > 100 µM | > 100 µM | > 100 µM | > 100 µM | – | Active | – | – | – | 85.1 mg/kg
3 | CC[C@@]1(OC(=O)NCCOCCO[C@@H]2O[C@H](COC(C)=O)[C@H](OC(C)=O)[C@H](OC(C)=O)[C@H]2OC(C)=O)C(=O)OCc2c1cc1n(c2=O)Cc2cc3ccccc3nc2-1 | 5.6 µM | 3.5 µM | 15.7 µM | > 100 µM | Active | Active | 500 µg/mL (≈ 0.617 mM) | – | 91% | –
